According to ChEMBL document CHEMBL1153591, “Exploring bis-(indolyl)methane moiety as an alternative and innovative CAP group in the design of histone deacetylase (HDAC) inhibitors” (Bioorg Med Chem Lett, 2009):

Assays:
[1] = test system: HCT-116; test: Cytotoxicity against human HCT116 cells after 24 hrs by sulforhodamine B assay; type: functional, cell-based; settings: HCT-116, 24 h
[2] = test system: NCI-H460; test: Cytotoxicity against human H460 cells after 24 hrs by sulforhodamine B assay; type: functional, cell-based; settings: NCI-H460, 24 h
[3] = biological target: Histone deacetylase 9 (Homo sapiens, UniProt Q9UKV0); test: Inhibition of human HDAC9 by fluorimetry
Chain of Histone deacetylase 9 (Q9UKV0 whole entry, the tested form may be a part, canonical isoform): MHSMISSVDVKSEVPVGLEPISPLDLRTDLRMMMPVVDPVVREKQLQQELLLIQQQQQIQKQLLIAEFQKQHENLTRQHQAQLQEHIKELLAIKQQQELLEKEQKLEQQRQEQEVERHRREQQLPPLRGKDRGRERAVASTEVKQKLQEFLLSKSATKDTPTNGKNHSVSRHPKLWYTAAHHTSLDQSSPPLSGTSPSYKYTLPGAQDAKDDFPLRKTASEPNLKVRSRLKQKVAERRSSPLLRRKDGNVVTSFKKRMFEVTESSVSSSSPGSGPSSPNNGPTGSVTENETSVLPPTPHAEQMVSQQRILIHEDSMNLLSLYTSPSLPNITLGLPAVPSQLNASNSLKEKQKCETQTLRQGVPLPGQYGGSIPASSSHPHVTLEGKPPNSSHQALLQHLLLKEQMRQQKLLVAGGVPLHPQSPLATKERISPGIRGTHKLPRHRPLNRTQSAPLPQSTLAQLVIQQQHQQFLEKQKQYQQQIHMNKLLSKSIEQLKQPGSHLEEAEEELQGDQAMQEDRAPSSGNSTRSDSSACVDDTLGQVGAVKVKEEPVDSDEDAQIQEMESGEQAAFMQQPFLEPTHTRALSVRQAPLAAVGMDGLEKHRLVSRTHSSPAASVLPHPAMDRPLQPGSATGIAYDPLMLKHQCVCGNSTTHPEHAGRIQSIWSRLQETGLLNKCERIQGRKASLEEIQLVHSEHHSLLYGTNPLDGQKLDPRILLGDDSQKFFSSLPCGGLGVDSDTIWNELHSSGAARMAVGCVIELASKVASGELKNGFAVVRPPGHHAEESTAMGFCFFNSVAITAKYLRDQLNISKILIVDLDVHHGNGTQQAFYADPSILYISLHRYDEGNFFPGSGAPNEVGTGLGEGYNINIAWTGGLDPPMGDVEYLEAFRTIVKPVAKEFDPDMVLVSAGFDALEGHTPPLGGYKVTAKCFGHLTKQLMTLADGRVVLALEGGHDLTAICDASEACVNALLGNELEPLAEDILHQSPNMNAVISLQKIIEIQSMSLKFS
Procedure, shortened: (§1)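 Each purified single HDAC isoform incubated with fluorogenic substrate, a p53 fragment (residues […], Arg-His-Lys-Lys(Ac)) carrying an ε-acetylated lysine; deacetylation releases fluorophore, read by fluorimeter. Compounds tested as 10 doses, 1:3 serial dilution starting from 50 µM solution. IC50 from dose-response inhibition curves; trichostatin A as reference compound.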

[4] = biological target: Histone deacetylase 1 (Homo sapiens, UniProt Q13547); test: Inhibition of human HDAC1 by fluorimetry; procedure, shortened: as §1
Chain of Histone deacetylase 1 (Q13547 whole entry): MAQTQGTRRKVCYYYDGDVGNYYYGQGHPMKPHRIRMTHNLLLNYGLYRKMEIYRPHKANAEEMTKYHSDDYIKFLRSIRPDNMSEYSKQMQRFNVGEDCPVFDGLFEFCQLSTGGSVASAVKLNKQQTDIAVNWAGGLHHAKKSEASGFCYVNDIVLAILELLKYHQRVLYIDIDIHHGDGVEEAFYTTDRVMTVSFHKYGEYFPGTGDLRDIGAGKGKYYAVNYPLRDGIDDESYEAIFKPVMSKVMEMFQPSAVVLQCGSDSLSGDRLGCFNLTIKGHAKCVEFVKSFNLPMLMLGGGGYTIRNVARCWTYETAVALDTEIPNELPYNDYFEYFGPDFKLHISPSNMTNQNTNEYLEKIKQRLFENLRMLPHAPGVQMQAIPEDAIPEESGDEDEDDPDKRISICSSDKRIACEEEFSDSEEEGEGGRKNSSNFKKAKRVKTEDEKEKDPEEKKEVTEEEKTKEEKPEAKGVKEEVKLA

[5] = biological target: T1, Polyamine deacetylase HDAC10 (Homo sapiens, UniProt Q969S8); test: Inhibition of human HDAC10 by fluorimetry; procedure, shortened: as §1
T1 sequence (Q969S8 whole entry): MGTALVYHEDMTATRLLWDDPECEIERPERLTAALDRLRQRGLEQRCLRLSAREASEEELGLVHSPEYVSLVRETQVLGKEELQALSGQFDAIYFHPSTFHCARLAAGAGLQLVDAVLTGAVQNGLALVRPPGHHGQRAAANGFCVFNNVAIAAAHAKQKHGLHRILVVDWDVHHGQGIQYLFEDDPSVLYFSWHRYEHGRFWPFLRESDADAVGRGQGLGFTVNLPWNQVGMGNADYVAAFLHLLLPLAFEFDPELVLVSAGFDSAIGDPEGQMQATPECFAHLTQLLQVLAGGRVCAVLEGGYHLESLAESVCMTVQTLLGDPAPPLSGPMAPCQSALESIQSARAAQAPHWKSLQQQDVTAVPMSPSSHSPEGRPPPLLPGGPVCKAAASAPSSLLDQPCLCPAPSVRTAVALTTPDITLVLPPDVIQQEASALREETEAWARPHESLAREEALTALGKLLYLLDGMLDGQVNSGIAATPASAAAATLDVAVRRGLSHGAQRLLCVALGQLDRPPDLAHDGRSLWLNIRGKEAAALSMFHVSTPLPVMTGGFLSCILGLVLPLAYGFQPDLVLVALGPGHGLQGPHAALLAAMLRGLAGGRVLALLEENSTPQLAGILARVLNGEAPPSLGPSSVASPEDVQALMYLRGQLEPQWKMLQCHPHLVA

[6] = biological target: Histone deacetylase 2 (Homo sapiens, UniProt Q92769); test: Inhibition of human HDAC2 by fluorimetry; procedure, shortened: as §1
Chain of Histone deacetylase 2 (Q92769 whole entry): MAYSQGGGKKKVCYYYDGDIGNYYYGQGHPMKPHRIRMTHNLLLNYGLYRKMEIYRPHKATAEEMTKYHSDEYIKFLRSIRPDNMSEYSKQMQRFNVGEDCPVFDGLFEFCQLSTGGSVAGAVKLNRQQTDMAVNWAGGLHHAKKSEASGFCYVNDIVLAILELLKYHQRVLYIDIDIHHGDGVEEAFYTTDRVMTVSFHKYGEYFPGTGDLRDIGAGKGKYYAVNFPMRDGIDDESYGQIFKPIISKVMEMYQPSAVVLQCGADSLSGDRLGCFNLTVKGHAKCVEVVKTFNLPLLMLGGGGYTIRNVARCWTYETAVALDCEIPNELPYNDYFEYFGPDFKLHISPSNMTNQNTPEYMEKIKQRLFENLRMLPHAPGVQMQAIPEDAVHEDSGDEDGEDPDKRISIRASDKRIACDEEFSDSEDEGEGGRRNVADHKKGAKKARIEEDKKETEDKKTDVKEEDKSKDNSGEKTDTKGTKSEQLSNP

[7] = biological target: Histone deacetylase 3 (Homo sapiens, UniProt O15379); test: Inhibition of human HDAC3 by fluorimetry; procedure, shortened: as §1
Chain of Histone deacetylase 3 (O15379 whole entry): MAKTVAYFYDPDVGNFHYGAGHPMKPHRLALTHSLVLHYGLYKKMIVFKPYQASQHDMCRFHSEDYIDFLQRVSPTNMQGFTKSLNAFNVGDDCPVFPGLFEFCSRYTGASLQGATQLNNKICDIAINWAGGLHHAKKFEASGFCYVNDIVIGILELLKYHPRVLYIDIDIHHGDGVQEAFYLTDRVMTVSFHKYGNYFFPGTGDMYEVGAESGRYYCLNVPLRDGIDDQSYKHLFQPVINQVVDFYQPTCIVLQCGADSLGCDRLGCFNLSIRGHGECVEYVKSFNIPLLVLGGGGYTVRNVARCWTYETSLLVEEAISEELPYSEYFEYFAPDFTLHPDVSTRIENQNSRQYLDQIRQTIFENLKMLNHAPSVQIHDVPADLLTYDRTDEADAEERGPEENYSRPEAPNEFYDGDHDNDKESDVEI

[8] = biological target: T2, Histone deacetylase 8 (Homo sapiens, UniProt Q9BY41); test: Inhibition of human HDAC8 by fluorimetry; procedure, shortened: as §1
T2 sequence (Q9BY41 whole entry): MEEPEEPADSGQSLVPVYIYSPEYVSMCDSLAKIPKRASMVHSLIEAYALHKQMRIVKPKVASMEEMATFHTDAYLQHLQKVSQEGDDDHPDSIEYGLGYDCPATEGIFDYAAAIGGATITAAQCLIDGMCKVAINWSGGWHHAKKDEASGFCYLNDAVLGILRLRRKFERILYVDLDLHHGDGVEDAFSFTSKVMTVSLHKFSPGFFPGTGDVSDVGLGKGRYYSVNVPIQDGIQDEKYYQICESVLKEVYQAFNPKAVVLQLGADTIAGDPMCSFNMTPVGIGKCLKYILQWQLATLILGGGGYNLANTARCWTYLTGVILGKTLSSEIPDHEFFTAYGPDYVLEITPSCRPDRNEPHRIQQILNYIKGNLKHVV

[9] = biological target: Histone deacetylase 4 (Homo sapiens, UniProt P56524); test: Inhibition of human HDAC4 by fluorimetry; procedure, shortened: as §1
Chain of Histone deacetylase 4 (P56524 whole entry): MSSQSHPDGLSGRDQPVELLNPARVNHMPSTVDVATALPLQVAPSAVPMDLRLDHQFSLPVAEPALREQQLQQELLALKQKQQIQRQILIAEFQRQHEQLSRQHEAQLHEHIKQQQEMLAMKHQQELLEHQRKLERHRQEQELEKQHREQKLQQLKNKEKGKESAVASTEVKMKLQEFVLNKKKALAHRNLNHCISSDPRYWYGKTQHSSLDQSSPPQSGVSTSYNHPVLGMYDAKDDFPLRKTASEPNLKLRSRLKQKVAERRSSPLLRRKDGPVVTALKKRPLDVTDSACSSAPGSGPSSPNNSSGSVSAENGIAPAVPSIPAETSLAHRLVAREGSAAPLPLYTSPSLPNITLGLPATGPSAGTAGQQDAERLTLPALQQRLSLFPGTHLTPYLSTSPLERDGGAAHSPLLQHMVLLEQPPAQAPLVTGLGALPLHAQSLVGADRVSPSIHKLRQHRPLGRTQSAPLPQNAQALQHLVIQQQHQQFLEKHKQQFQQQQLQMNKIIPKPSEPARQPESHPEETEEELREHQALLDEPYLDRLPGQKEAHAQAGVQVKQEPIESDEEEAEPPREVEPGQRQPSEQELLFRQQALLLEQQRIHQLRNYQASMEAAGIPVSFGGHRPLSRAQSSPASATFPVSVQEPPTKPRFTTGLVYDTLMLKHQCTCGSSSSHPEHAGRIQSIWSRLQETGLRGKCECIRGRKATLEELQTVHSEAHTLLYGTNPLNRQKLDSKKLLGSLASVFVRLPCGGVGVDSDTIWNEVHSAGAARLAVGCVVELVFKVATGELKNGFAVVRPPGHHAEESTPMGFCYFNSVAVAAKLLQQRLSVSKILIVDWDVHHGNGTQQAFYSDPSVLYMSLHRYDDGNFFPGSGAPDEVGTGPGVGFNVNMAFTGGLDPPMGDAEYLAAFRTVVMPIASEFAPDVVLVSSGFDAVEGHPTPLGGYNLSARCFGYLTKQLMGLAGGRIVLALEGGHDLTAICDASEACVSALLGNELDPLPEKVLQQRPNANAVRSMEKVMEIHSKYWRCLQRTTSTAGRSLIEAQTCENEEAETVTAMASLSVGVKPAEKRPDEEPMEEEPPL

[10] = biological target: Histone deacetylase 5 (Homo sapiens, UniProt Q9UQL6); test: Inhibition of human HDAC5 by fluorimetry; procedure, shortened: as §1
Chain of Histone deacetylase 5 (Q9UQL6 whole entry): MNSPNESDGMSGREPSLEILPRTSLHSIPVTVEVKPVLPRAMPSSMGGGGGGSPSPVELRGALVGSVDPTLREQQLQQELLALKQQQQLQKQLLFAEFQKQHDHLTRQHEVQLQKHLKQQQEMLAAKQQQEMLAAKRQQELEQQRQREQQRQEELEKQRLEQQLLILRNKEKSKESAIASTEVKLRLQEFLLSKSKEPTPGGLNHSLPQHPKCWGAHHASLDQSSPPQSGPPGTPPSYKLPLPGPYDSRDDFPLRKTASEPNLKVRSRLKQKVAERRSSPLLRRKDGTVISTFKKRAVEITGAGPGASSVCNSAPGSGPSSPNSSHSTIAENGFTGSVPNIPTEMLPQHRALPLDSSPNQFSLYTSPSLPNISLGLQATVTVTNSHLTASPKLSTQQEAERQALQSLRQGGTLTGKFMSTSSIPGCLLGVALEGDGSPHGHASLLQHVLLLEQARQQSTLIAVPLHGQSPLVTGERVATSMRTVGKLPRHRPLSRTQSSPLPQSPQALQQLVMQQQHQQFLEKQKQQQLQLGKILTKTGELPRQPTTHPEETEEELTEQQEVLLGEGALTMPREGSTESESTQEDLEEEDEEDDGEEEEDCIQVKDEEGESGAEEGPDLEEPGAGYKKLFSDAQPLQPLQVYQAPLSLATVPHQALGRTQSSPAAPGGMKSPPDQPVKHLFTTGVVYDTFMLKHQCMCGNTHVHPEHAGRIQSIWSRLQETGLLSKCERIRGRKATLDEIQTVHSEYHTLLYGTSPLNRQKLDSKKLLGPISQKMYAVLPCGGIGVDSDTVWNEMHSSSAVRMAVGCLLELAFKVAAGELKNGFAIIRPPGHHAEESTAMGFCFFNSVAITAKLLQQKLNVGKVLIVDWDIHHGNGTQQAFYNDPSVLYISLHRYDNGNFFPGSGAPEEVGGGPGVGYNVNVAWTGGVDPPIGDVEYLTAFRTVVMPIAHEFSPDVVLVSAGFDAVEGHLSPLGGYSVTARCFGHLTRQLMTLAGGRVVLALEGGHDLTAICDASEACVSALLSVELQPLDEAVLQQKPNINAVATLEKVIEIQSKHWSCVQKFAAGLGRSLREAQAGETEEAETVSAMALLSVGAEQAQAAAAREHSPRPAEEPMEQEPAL

[11] = biological target: T3, Protein deacetylase HDAC6 (Homo sapiens, UniProt Q9UBN7); test: Inhibition of human HDAC6 by fluorimetry; procedure, shortened: as §1
T3 sequence (Q9UBN7 whole entry): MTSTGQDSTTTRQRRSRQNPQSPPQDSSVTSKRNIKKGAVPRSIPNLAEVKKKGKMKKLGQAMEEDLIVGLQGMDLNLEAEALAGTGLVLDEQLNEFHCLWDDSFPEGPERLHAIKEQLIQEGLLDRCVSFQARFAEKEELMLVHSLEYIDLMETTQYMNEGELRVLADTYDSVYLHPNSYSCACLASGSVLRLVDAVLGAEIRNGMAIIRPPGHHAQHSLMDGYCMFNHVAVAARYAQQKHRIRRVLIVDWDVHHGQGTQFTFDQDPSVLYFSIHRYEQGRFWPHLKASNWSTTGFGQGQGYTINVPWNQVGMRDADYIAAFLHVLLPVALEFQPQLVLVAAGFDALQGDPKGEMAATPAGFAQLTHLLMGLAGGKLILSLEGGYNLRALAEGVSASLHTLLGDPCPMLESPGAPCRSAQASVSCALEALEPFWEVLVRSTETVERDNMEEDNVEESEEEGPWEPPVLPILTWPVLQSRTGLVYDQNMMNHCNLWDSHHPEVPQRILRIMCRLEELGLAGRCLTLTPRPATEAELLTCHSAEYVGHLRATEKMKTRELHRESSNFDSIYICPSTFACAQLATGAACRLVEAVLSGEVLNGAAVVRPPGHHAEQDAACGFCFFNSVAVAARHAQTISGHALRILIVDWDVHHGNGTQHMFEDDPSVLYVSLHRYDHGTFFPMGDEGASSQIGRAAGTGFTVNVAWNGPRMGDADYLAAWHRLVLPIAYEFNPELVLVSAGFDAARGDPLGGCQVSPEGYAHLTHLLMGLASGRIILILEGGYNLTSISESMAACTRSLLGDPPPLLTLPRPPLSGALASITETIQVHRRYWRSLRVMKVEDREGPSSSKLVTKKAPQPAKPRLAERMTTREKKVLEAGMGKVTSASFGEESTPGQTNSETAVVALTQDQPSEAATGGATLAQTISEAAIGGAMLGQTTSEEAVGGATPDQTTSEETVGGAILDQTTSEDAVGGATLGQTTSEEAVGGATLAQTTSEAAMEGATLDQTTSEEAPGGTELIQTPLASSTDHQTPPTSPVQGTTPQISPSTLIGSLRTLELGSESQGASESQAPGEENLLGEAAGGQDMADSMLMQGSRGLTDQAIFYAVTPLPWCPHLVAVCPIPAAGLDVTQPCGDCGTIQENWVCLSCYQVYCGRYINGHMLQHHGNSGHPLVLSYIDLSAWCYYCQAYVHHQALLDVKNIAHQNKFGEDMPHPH

Compound	IC50 [1]	IC50 [2]	IC50 [3]	IC50 [4]	IC50 [5]	IC50 [6]	IC50 [7]	IC50 [8]	IC50 [9]	IC50 [10]	IC50 [11]
COc1cccc2c(C(CCCCCC(=O)NO)c3c[nH]c4c(OC)cccc34)c[nH]c12	410 nM	550 nM	340 nM	83 nM	240 nM	440 nM	23 nM	180 nM	220 nM	311 nM	2.6 nM
CN(O)C(=O)CCCCCC(c1c[nH]c2ccccc12)c1c[nH]c2ccccc12	> 20000 nM	> 20000 nM	–	–	–	–	–	–	–	–	–
O=C(CCC(c1c[nH]c2ccccc12)c1c[nH]c2ccccc12)NO	> 20000 nM	> 20000 nM	–	–	–	–	–	–	–	–	–
CN(O)C(=O)CCCCCC(c1cn(C)c2ccccc12)c1cn(C)c2ccccc12	> 20000 nM	> 20000 nM	–	–	–	–	–	–	–	–	–
Cc1[nH]c2ccccc2c1C(c1ccc(/C=C/C(=O)NO)cc1)c1c(C)[nH]c2ccccc12	> 20000 nM	> 20000 nM	–	–	–	–	–	–	–	–	–
O=C(CCCCCC(c1c[nH]c2ccc([N+](=O)[O-])cc12)c1c[nH]c2ccc([N+](=O)[O-])cc12)NO	1200 nM	3200 nM	150 nM	140 nM	250 nM	590 nM	18 nM	600 nM	220 nM	140 nM	20 nM
CCc1cccc2c(C(CCCCCC(=O)NO)c3c[nH]c4c(CC)cccc34)c[nH]c12	3500 nM	4800 nM	–	–	–	–	–	–	–	–	–
O=C(CCCCCCC(c1c[nH]c2ccccc12)c1c[nH]c2ccccc12)NO	3500 nM	2700 nM	–	–	–	–	–	–	–	–	–
O=C(CCCCCc1c[nH]c2ccccc12)NO	15000 nM	22000 nM	–	–	–	–	–	–	–	–	–
